beta cell repl: inducers of beta-cell replication in MIN6 cells | hit rate 0.29% among 330,000 | MIN6 cells proliferation, ATPlite luminescence, 48 h; cells starved in 0.2% serum; 100% = growth in 10% serum | AID 2380 | proliferation, % at 10 µM;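 active = compounds whose signal lies at least 3.5 SD above the mean of all wells on their plate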;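 note: 0% = DMSO-treated cells in low-serum medium and 100% = 10% serum control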
ANO1 block: mouse TMEM16A channel inhibition, primary screen | Q8BHY3 | HEK293 TMEM16A/YFP iodide influx fluorescence, ionomycin | normalized B-score (activity score, 25-100; higher = stronger inhibition) at 10 µM | hit rate 1.2% among 310,000 | AID 588511;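 active = ratio plate-corrected score three or more library SD toward inhibition, starting fluorescence score within five deviations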;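 note: score derived from kinetic fluorescence span divided by baseline fluorescence per well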
HTR2A ag: agonists of mouse serotonin 5-HT2A receptor (HTR2A); activation, % at 7.6 µM; hit rate 0.66% among 360,000; CHO-K1 mHTR2A beta-arrestin complementation, luminescence; percent of 30 µM serotonin response;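 active = activation above a run cutoff, the mean activation of all tested compounds plus 3 SD, cut at about 14% in these data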;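 note: 0% = plate median of compound wells and 100% = 30 µM serotonin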
ANO1 activ: activators or potentiators of mouse TMEM16A chloride channel; Q8BHY3; HEK293 TMEM16A/YFP-H148Q/I152L, iodide quench fluorescence; stronger effect = lower value; B-score at 10 µM; hit rate 0.3% among 340,000; AID 623877;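 active = fluorescence-ratio B-score plate-corrected deviation score at least 3 library SD below zero, with starting fluorescence score within 5 deviations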;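 note: channel opened by trigger with iodide after compound preincubation; score built on the fluorescence ratio of max minus min over baseline; more negative score means more quench and so TMEM16A activation or potentiation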
MC4R ag barr: human MC4R agonism via beta-arrestin; U2OS MC4R beta-arrestin complementation, luminescence; percent of melanotan II response, DMSO zero; activation, % at 8.9 µM; hit rate 0.98% among 360,000;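 active = activation above a per-plate cutoff, the mean activation of sample wells on that plate plus 3 SD, cut at about 8% in these data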
MC4R antagonist: blocks human MC4R cAMP signaling. hit rate 0.48% among 360,000. inhibition, % at 6.5 µM. AID 540295. P32245. MC4R-expressing cells, MTII-stimulated cAMP, LANCE TR-FRET;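 active = inhibition above its plate's cutoff, the mean of tested wells on that plate plus 3 SD, cut at about 29% in these data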;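 note: 0% = Melanotan II alone and 100% = Melanotan II plus saturating MCL0020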
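Assay system: human MC4R-expressing U2OS cells; reagent: Melanotan II stimulation of cells; dosing: 6.5 µM single dose; timing: compound 30 min, challenge 1 h, detection 1 h; signal: TR-FRET cAMP assay; replicates: one well per compound, no replicates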
MC4R barr ag: human MC4R beta-arrestin agonism confirmation; hit rate 31% among 2,400; shares compounds with MC4R ag barr; AID 602192; activation, % at 8.9 µM; U2OS MC4R beta-arrestin recruitment, luminescence; scaled DMSO 0%, Melanotan II 100%;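 active = mean activation across replicates above the hit cutoff set in the earlier primary screen, cut at about 8% in these data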
MOR-DOR barr ag: activates mu-delta opioid heterodimer, MC4R agonist counter-screen. activation, % at 9.2 µM. AID 602194. shares compounds with MC4R ag barr. U2OS PathHunter beta-arrestin, beta-gal luminescence; percent of deltorphin B response, DMSO zero. hit rate 5.8% among 2,400;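 active = mean activation across replicates exceeds the hit threshold derived in the earlier primary screen, cut at about 18% in these data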;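 note: 100% = deltorphin B at 0.9 µM final and 0% = DMSO alone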
Target sequence (P35372 whole entry, looked up): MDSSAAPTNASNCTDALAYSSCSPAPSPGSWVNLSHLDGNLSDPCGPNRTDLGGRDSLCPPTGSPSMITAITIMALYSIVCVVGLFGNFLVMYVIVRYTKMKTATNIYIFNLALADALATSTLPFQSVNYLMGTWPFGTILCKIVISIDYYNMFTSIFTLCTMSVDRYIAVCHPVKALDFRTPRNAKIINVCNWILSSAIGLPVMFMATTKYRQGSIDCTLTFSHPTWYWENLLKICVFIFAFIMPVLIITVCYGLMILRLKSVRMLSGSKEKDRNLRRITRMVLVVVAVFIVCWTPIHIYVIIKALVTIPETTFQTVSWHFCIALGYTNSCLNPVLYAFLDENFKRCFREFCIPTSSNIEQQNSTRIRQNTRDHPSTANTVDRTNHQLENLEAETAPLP
Target sequence (P41143 whole entry, looked up): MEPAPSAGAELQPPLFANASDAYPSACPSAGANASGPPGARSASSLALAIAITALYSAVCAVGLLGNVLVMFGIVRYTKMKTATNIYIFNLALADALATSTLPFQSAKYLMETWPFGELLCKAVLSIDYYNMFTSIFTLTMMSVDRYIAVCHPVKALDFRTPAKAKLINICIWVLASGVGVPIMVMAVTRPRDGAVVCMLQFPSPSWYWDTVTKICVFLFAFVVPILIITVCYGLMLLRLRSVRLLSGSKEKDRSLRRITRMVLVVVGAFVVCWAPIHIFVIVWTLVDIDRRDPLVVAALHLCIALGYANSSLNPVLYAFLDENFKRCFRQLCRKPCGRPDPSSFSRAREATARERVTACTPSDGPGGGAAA
* marks the source's active call; other numbers are inactive results; i = inactive; . = no result given. This is a sample that favours compounds with a hit; in the whole collection about 3.4% have one here.

SMILES	beta cell repl	ANO1 block	HTR2A ag	ANO1 activ	MC4R ag barr	MC4R antagonist	MC4R barr ag	MOR-DOR barr ag
COc1ccc(C)cc1NC(=O)COC(=O)c1ccc2c(c1)OCCO2	7	.	4	i	10*	1	-2	17
COc1ccc(NC(=O)c2cc3sccc3n2Cc2ccc(F)cc2)cc1OC	-5	i	-4	i	-1	3	.	.
OC[C@@H]1CN(Cc2ccc(Cl)cc2)C[C@H](n2cnc3c(NC4CCC4)ncnc32)O1	.	.	-4	.	0	-3	.	.
CC(C)COc1ccc(S(=O)(=O)NNC(=O)c2cc3ccccc3o2)cc1	-3	i	8	i	11*	14	12*	10
Cc1ccc(NC(=O)CSc2nc(-c3ccco3)cc(C(F)(F)F)n2)cc1C	-3	i	0	i	24*	-21	4	4
COc1ccc(CCN2C(=O)COc3ccccc3C2C(=O)Nc2ccc3c(c2)OCCO3)cc1OC (centres undefined)	.	.	0	.	.	.	.	.
COc1ccc(NC(=O)c2cc(-c3cc(F)ccc3OC)n[nH]2)c(OC)c1	.	.	4	.	-2	14	.	.
Cc1ccc2nc(-c3cccc(NC(=O)c4ccc5c(c4)OCCO5)c3)oc2c1	-6	i	3	i	23*	12	2	4
Cc1ccnc(NC(=O)c2ccc(C(=O)c3ccccc3)cc2)c1	-6	i	-3	i	1	10	.	.
Cn1c(=O)c(=O)n(C)c2cc(S(=O)(=O)N3CCC(Cc4ccccc4)CC3)ccc21	-2	i	-1	i	-2	13	.	.
COc1cc(NC(=O)CSCC(=O)Nc2cc(OC)cc(OC)c2)cc(OC)c1	-1	i	.	.	.	.	.	.
N#Cc1ccccc1S(=O)(=O)N1CCN(C(=O)c2cc3c(s2)CCC3)CC1	-2	.	7	i	-2	-3	.	.
CC(C)c1ccc(CC(=O)N2CCC2(C)C(=O)NS(=O)(=O)c2cccc(OC(F)F)c2)cc1 (centres undefined)	.	.	4	.	-2	-1	.	.
Cc1ccc(NC(=O)C2CCN(S(=O)(=O)c3ccc(Cl)c(C(F)(F)F)c3)CC2)nc1	2	i	-2	i	9.9*	2	2	7
Cc1ccc(C(=O)NC(=S)N2CCN(C)CC2)cc1Br	4	.	-2	i	-3	-5	.	.
CC(C)c1ccc(NC(=O)CSc2ncccc2C(=O)Oc2cccc([N+](=O)[O-])c2)cc1	-4	i	-3	i	20*	-14	17*	2
CCC(=O)Nc1nnc(SCC(=O)c2ccc3c(c2)Cc2ccccc2-3)s1	-2	i	1	i	18*	7	3	4
COc1ccc2cc(C(=O)N3CCC(Cc4ccccc4)CC3)[nH]c2c1	-3	i	1	i	10*	7	8	4
O=C(Cn1cc(C(=O)C(=O)N2CCOCC2)c2ccccc21)Nc1cccc(C(F)(F)F)c1	.	.	1	.	-2	1	.	.
CCSc1nnc(NC(=O)c2cccc3ccccc23)s1	3	i	-4	i	14*	4	6	4
CNc1ccccc1C(C)(C)c1cc(-c2cc(C)cc(C)c2)no1	-2	i	-1	i	-2	6	.	.
O=C(Nc1ccc(C(O)(C(F)(F)F)C(F)(F)F)cc1)c1ccc(Cl)c([N+](=O)[O-])c1	-3	100*	-2	i	14*	-3	15*	10
O=C(NC1CCCCC1)C(c1ccnc2ccccc12)N1CCc2ccccc2C1 (centres undefined)	.	.	9	.	.	.	.	.
COc1ccccc1NS(=O)(=O)c1cc(C(=O)NC2CC(C)(C)NC(C)(C)C2)ccc1Cl	.	.	-7	i	0	11	.	.
CCc1ccc(C2CC(c3ccccc3Cl)Nc3nc(N)nn32)cc1 (centres undefined)	3	i	1	i	19*	7	14*	4
SMILES	beta cell repl	ANO1 block	HTR2A ag	ANO1 activ	MC4R ag barr	MC4R antagonist	MC4R barr ag	MOR-DOR barr ag
O=C(CSc1nc2c(sc3ccccc32)c(=O)n1Cc1ccco1)NCC1CCCO1 (centres undefined)	0	i	-2	i	22*	10	0	1
O=C(Nc1ccc(NC(=O)c2sc3ccccc3c2Cl)cc1Cl)c1ccco1	-4	i	0	i	36*	0	8.8*	3
CCCCC1=CC2=CC(=O)C(C)(OC(=O)CC)C(=O)C2=CN1CC(C)C (centres undefined)	-3	i	-4	i	-1	6	.	.
O=C(NNC(=O)C1C2C=CC(C2)C1C(=O)O)c1cc(Cl)ccc1O (centres undefined)	1	i	-4	i	-4	16	.	.
CC(=O)c1c(C)[nH]c(C(=O)CSc2ncnc3sc(-c4ccccc4)cc23)c1C	-6	25*	2	i	25*	15	16*	4
COC(=O)c1sccc1NC(=O)Nc1ccc(Cl)c(Cl)c1	-3	i	3	i	13*	-1	3	6
COC(=O)c1c(NC(=O)CSc2ncnc3ccccc23)sc(C)c1C	-3	i	-3	i	15*	-4	2	2
Cc1ccc(NC(=O)c2cc(-c3cccc(O)c3)on2)cc1C	-4	i	-1	i	9.6*	5	-1	8
Cc1ccc2nc(NC(=O)CCNS(=O)(=O)c3ccc(Br)s3)sc2c1	-5	i	0	i	14*	4	7	7
CCOc1ccc(NC(=O)CSc2nc(-c3cccs3)cc(C(F)(F)F)n2)c([N+](=O)[O-])c1	0	i	-3	i	16*	-7	26*	7
C=CC[C@@H](CC(=O)N[C@@H](CO)Cc1ccccc1)C(=O)N[C@@H](COC(=O)[C@@H](CC=C)Cc1ccc(F)cc1)Cc1c[nH]c2ccccc12	-5	.	7	.	20*	14	4	13
CC/C(=N/Nc1ccccc1)c1cnnc(-c2ccccc2)n1	-5	i	-3	i	16*	5	21*	2
Nc1c(C(=O)OCC(=O)Nc2cccc([N+](=O)[O-])c2)[nH]c(=O)[nH]c1=O	-1	.	-2	i	-2	-3	.	.
O=S(=O)(Nc1nc(SCc2ccc(Cl)cc2)n[nH]1)c1ccccc1	-4	i	-3	i	2	5	.	.
Cc1ccccc1OCC(=O)NC(=S)Nc1cccc2cc(O)ccc12	-2	i	-3	i	16*	6	23*	9
C=CCn1c(=NC(=O)c2cc(Cl)sc2Cl)sc2cc(S(N)(=O)=O)ccc21	-4	i	0	i	14*	14	4	2

Screening results (PubChem)
